Test results as given in ChEMBL document CHEMBL3351902, “Design and synthesis of novel spin-labeled camptothecin derivatives as potent cytotoxic agents” (Bioorg Med Chem, 2014).

How the values were obtained:
Type in all cases: functional, cell-based
A549 = experiment: Cytotoxicity against human A549 cells after 72 hrs by SRB assay
MDA-MB-231 = experiment: Cytotoxicity against human MDA-MB-231 cells after 72 hrs by SRB assay
Summary of the method: (§1)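 Cells grown in RPMI-1640 with 2 mM L-glutamine, 25 mM HEPES, 10% heat-inactivated FBS, penicillin/streptomycin and amphotericin B, 5% CO2. Seeded at 4.0–7.5 × 10^3 cells/well into medium containing graded sample concentrations, 72 h at 37 °C. Fixed with 10% TCA for 30 min, stained 0.04% SRB for 30 min, dye solubilized in 10 mM Tris base, absorbance at 515 nm. Triplicate runs with duplicate samples, mean IC50 ± SD.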

KB = experiment: Cytotoxicity against human KB cells after 72 hrs by SRB assay
[1] = Cytotoxicity against human KBVIN cells after 72 hrs by SRB assay; summary of the method: as §1

Row | SMILES | IC50 (A549) [nM] | IC50 (MDA-MB-231) [nM] | IC50 (KB) [nM] | IC50 ([1]; kbvin) [nM] | IC50 ([1]; Homo sapiens, KBVIN, 72 h) [nM]
1 | CC[C@@]1(OC(=O)CN/C(CCOC2CC(C)(C)N([O])C(C)(C)C2)=N/S(=O)(=O)c2ccc3ccccc3c2)C(=O)OCc2c1cc1n(c2=O)Cc2cc3ccccc3nc2-1 | 480 | 610 | 580 | 330 | 
2 | CC[C@@]1(OC(=O)CN/C(CCOC2CC(C)(C)N([O])C(C)(C)C2)=N/S(=O)(=O)c2ccc(C)cc2)C(=O)OCc2c1cc1n(c2=O)Cc2cc3ccccc3nc2-1 | 76 | 450 | 210 | 110 | 
3 | CC[C@@]1(OC(=O)[C@@H](C)N/C(CCOC2CC(C)(C)N([O])C(C)(C)C2)=N/S(=O)(=O)c2ccc(C)cc2)C(=O)OCc2c1cc1n(c2=O)Cc2cc3ccccc3nc2-1 | 450 | 530 | 560 | 250 | 
4 | CC[C@@]1(OC(=O)[C@H](N/C(CCOC2CC(C)(C)N([O])C(C)(C)C2)=N/S(=O)(=O)c2ccc(C)cc2)C(C)C)C(=O)OCc2c1cc1n(c2=O)Cc2cc3ccccc3nc2-1 | > 1000 | > 1000 | > 1000 | > 1000 | 
5 | CC[C@@]1(OC(=O)CN/C(CCOC2CC(C)(C)N([O])C(C)(C)C2)=N/S(C)(=O)=O)C(=O)OCc2c1cc1n(c2=O)Cc2cc3ccccc3nc2-1 | 59 | 110 | 71 | 90 | 
6 | CC[C@@]1(OC(=O)CN/C(CCOC2CC(C)(C)N([O])C(C)(C)C2)=N/S(=O)(=O)CC)C(=O)OCc2c1cc1n(c2=O)Cc2cc3ccccc3nc2-1 | 55 | 80 | 59 | 57 | 
7 | CCCCS(=O)(=O)/N=C(\CCOC1CC(C)(C)N([O])C(C)(C)C1)NCC(=O)O[C@]1(CC)C(=O)OCc2c1cc1n(c2=O)Cc2cc3ccccc3nc2-1 | 62 | 230 | 75 | 95 | 
8 | CC[C@@]1(OC(=O)CN/C(CCOC2CC(C)(C)N([O])C(C)(C)C2)=N/S(=O)(=O)c2ccc(OC)cc2)C(=O)OCc2c1cc1n(c2=O)Cc2cc3ccccc3nc2-1 | 81 | 270 | 110 | 96 | 
9 | CC[C@@]1(OC(=O)CN/C(CCOC2CC(C)(C)N([O])C(C)(C)C2)=N/S(=O)(=O)c2ccc(Cl)cc2)C(=O)OCc2c1cc1n(c2=O)Cc2cc3ccccc3nc2-1 | 63 | 190 | 73 | 84 | 
10 | CC[C@@]1(OC(=O)CN/C(CCOC2CC(C)(C)N([O])C(C)(C)C2)=N/S(=O)(=O)c2ccc(F)cc2)C(=O)OCc2c1cc1n(c2=O)Cc2cc3ccccc3nc2-1 | 86 | 270 | 120 | 100 | 
11 | CC[C@@]1(OC(=O)CN/C(CCOC2CC(C)(C)N([O])C(C)(C)C2)=N/S(=O)(=O)c2ccc([N+](=O)[O-])cc2)C(=O)OCc2c1cc1n(c2=O)Cc2cc3ccccc3nc2-1 | 58 | 100 | 59 | 72 | 
12 | CC[C@@]1(OC(=O)[C@@H](CC(C)C)N/C(CCOC2CC(C)(C)N([O])C(C)(C)C2)=N/S(=O)(=O)c2ccc(C)cc2)C(=O)OCc2c1cc1n(c2=O)Cc2cc3ccccc3nc2-1 | 610 | 840 | 700 | 740 | 
13 | CCC(C)[C@@H](N/C(CCOC1CC(C)(C)N([O])C(C)(C)C1)=N/S(=O)(=O)c1ccc(C)cc1)C(=O)O[C@]1(CC)C(=O)OCc2c1cc1n(c2=O)Cc2cc3ccccc3nc2-1 (stereo partly specified) | > 1000 | > 1000 | > 1000 | > 1000 | 
14 | CC[C@@]1(OC(=O)[C@@H](Cc2ccccc2)N/C(CCOC2CC(C)(C)N([O])C(C)(C)C2)=N/S(=O)(=O)c2ccc(C)cc2)C(=O)OCc2c1cc1n(c2=O)Cc2cc3ccccc3nc2-1 | 170 | 500 | 310 | 100 | 
15 | CC[C@@]1(OC(=O)CN/C(CCOC2CC(C)(C)N([O])C(C)(C)C2)=N/S(=O)(=O)c2cccs2)C(=O)OCc2c1cc1n(c2=O)Cc2cc3ccccc3nc2-1 | 63 | 110 | 63 | 83 | 
16 | CC[C@@]1(OC(=O)CN/C(CCOCC2CC(C)(C)N([O])C(C)(C)C2)=N/S(=O)(=O)c2ccc(C)cc2)C(=O)OCc2c1cc1n(c2=O)Cc2cc3ccccc3nc2-1 | 62 | 91 | 80 | 84 | 
17 | CC[C@@]1(OC(=O)CN/C(CCOCC2=CC(C)(C)N([O])C2(C)C)=N/S(C)(=O)=O)C(=O)OCc2c1cc1n(c2=O)Cc2cc3ccccc3nc2-1 | 62.9 | 103 | 82.3 | 83.4 | 
18 | CC[C@@]1(OC(=O)CN/C(CCOCC2=CC(C)(C)N([O])C2(C)C)=N/S(=O)(=O)c2ccc(C)cc2)C(=O)OCc2c1cc1n(c2=O)Cc2cc3ccccc3nc2-1 | 74 | 120 | 91 | 94 | 
19 | CC[C@@]1(OC(=O)CN/C(CCOCC2=CC(C)(C)N([O])C2(C)C)=N/S(=O)(=O)c2ccc(OC)cc2)C(=O)OCc2c1cc1n(c2=O)Cc2cc3ccccc3nc2-1 | 90 | 180 | 130 | 150 | 
20 | CC[C@@]1(OC(=O)CN/C(CCOCC2=CC(C)(C)N([O])C2(C)C)=N/S(=O)(=O)c2ccc(F)cc2)C(=O)OCc2c1cc1n(c2=O)Cc2cc3ccccc3nc2-1 | 77 | 140 | 120 | 95 | 
21 | CC[C@@]1(O)C(=O)OCc2c1cc1n(c2=O)Cc2cc3c(CN(C)C)c(O)ccc3nc2-1 [TOPOTECAN] |  |  |  |  | 400
